Activity calls are given as the source filed them. The rule behind the calls is not given here.
Assays:
[1] = target: T1, RyR1/FKBP12 (Homo sapiens) (UniProt P21817+P62942); assay: Stabilization of FKBP12/RyR1 protein-protein interaction in human 8220 myoblast-derived myotubes assessed as reversal of SIN1-induced intracellular calcium leakage at 150 nM preincubated for 12 hrs followed by SIN1 stimulation and measured after 6 hrs by fura-2 AM dye based fluorescence assay relative to control; conditions: Myotube, time 18.0 hrs
Outline: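 Immortalized human 8220 myoblasts differentiated 9 days into myotubes, pretreated with compounds at 150 nM for 12 h, then stressed with 5 mM SIN1 for 6 h. Loaded with Fura-2AM ([…]) plus 0.02% pluronic acid, 30 min, 37 °C; calcium from 340/380 nm excitation ratio. Six replicates, ≥4 images each; recovery score = (treated − untreated)/(control − untreated) × 100.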

[2] = target: T1, RyR1/FKBP12 (Homo sapiens); assay: Stabilization of FKBP12/RyR1 protein-protein interaction in human myotubes assessed as reversal of SIN1-induced reduction in FKBP12/RyR1 co-localization by measuring increase in FKBP12/RyR1 co-localization at 150 nM by in situ proximity ligation assay relative to control; format: tissue-based; set-up: scale not given: the % may be the effect or the level left; conditions: Myotube
Outline: (§1)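 Human myotubes 7–9 days into differentiation, treated at 150 nM, then 5 mM SIN1 for 30 min; PFA-fixed, anti-RyR1 mouse mAb overnight, Duolink orange PLA, MyHC-FITC and DAPI counterstain. Co-localization spots quantified as % of untreated control; 11–15 fields from 3–4 cultures, ≥8 myotubes per field; one-way ANOVA with Dunnett's test.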

[3] = target: T1, RyR1/FKBP12 (Homo sapiens); assay: Stabilization of FKBP12/RyR1 protein-protein interaction in human myotubes assessed as reversal of SIN1-induced reduction in FKBP12/RyR1 co-localization at 150 nM by in situ proximity ligation assay relative to control; set-up: scale not given: the % may be the effect or the level left; conditions: Myotube; outline: as §1
[4] = target: T1, RyR1/FKBP12 (Homo sapiens); assay: Effect on FKBP12/RyR1 protein-protein interaction in human myotubes by in situ proximity ligation assay; conditions: Myotube; outline: as §1
[5] = target: T2, Peptidyl-prolyl cis-trans isomerase FKBP1A (Homo sapiens, UniProt P62942); assay: Binding affinity to FKBP12 (unknown origin) expressed in HEK293 cells co-expressing FRB assessed as induction of FKBP12-FRB dimerization at […] measured for 15 mins by nano-glo live cell reagent based luminescence assay
Outline: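 HEK293 cells on poly-D-lysine, transfected with FRB-LgBiT and FKBP-SmBiT vectors (12.5 ng/mL each); assayed 20–24 h later in CO2-independent medium with Nano-Glo Live Cell Reagent at 37 °C. Compound added alone at […]; dimerization luminescence (RLU) followed over time, each addition recorded 15 min.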

[6] = target: T2, Peptidyl-prolyl cis-trans isomerase FKBP1A; assay: Binding affinity to FKBP12 (unknown origin) expressed in HEK293 cells co-expressing FRB assessed as inhibition of rapamycin-induced FKBP12-FRB dimerization measured after 25 mins by nano-glo live cell reagent based luminescence assay

T2 sequence (P62942 whole entry): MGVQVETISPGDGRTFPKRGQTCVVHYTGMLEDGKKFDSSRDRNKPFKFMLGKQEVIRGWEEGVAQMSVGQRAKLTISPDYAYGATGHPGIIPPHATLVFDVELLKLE

Row | SMILES | Activity [1] | also measured
1 | O=C(O)[C@@H](Cc1ccc(O)cc1)n1cc(CSc2cccc(C(F)(F)F)c2)nn1 | Active | 
2 | O=C(O)[C@H](Cc1ccc(O)cc1)n1cc(CSc2cccc(C(F)(F)F)c2)nn1 | inactive | 
3 | CC(C)(C)OC(=O)NCCCC[C@@H](C(=O)O)n1cc(CSc2cccc(Cl)c2)nn1 | inactive | 
4 | CCC[C@H](C(=O)O)n1cc(CSc2cccc(OC)c2)nn1 | Active | 
5 | Cc1ccc(SCCc2cn(CC(=O)O)nn2)cc1 | < 90% | 
6 | COc1ccc2c(c1)CN(C)CCS2 | Active | Activity [2]: 84%; Activity [3]: 56%; Activity [4]: inactive
7 | COc1cccc(SCc2cn(C(C)(C)C(=O)O)nn2)c1 | < 90% | 
8 | COc1ccc(SCc2cn(CC(=O)O)nn2)cc1 | < 90% | 
9 | O=C(O)Cn1cc(CSc2ccccc2)nn1 | < 90% | 
10 | O=C(O)Cn1cc(CSc2c(F)c(F)cc(F)c2F)nn1 | < 90% | 
11 | COc1cccc(SCc2cn(CC(=O)O)nn2)c1 | < 90% | Activity [5]: inactive; IC50 [6]: 3.32 µM; Activity [3]: 46%; Activity [4]: inactive
12 | COc1cccc(SCc2cn([C@H](CC(C)C)C(=O)O)nn2)c1 | Active | 
13 | O=C(O)[C@@H](Cc1ccccc1)n1cc(CSc2cccc(C(F)(F)F)c2)nn1 | inactive | 
14 | COc1cccc(SCc2cn([C@H](Cc3ccccc3)C(=O)O)nn2)c1 | Active | 
15 | O=C(O)Cn1cc(CSc2cccc(Cl)c2)nn1 | inactive | 
16 | COc1cccc(SCc2cn([C@@H](Cc3ccccc3)C(=O)O)nn2)c1 | Active | 

Reference: ChEMBL document CHEMBL4732161, “Discovery of a novel family of FKBP12 "reshapers" and their use as calcium modulators in skeletal muscle under nitro-oxidative stress” (Eur J Med Chem, 2021)
